Assays:
[1] = target: Cannabinoid receptor 1 (Rattus norvegicus, UniProt P20272); assay: Binding affinity to Cannabinoid receptor 1 from rat forebrain synaptosomal membranes was measured using [3H]CP-55940 as radioligand
Outline: (§1)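 Filtration displacement assay: 40 µg membrane protein (rat forebrain synaptosomes for CB1, mouse spleen for CB2) incubated 1 h at 30 °C with 0.76 nM [3H]CP-55,940 and varied test concentrations. Nonspecific binding defined by 100 nM unlabeled CP-55,940. Specific binding normalized 0–100%, IC50 fitted with a four-variable equation (max 100, min 0), mean of ≥3 experiments in duplicate, then converted to Ki.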

[2] = target: Cannabinoid receptor 2 (Mus musculus, UniProt P47936); assay: Binding affinity to Cannabinoid receptor 2 from mouse spleen was measured using [3H]CP-55940 as radioligand; format: tissue-based; outline: as §1
Cannabinoid receptor 2, sequence (P47936 whole entry): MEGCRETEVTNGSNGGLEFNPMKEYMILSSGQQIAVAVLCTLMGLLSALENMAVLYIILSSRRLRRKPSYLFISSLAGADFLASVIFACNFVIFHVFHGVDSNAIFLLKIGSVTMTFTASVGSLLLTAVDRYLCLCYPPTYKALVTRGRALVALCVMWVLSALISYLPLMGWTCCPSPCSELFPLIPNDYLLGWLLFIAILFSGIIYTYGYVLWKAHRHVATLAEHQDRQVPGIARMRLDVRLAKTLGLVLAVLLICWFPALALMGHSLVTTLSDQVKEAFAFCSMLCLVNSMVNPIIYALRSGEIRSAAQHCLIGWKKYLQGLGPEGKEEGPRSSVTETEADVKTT

Cannabinoid receptor 1, sequence (P20272 whole entry): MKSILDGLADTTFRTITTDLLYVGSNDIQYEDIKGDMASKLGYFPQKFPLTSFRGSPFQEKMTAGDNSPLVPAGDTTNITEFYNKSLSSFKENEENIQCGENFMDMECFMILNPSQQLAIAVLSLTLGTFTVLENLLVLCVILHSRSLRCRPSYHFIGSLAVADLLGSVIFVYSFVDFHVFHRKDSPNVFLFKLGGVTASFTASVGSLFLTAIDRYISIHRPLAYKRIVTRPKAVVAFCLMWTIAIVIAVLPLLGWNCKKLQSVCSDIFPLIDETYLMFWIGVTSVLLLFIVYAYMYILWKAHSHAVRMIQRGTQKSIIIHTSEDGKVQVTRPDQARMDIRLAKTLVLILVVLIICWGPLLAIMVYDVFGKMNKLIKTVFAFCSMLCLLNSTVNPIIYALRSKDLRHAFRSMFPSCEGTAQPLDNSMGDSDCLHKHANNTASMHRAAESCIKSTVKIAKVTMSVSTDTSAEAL

SMILES	Ki [1]	Ki [2]
CCCCCCC(C)(C)c1cc(O)c2c(c1)O[C@@](C)(CO)[C@@H]1CC[C@@H](CO)C[C@@H]21	1.9 nM	1.4 nM
CCCCCCC(C)(C)c1cc(O)c2c(c1)O[C@@](C)(CCO)[C@@H]1CC[C@@H](CO)C[C@@H]21	2.8 nM	2.3 nM
CCCCCCC(C)(C)c1cc(O)c2c(c1)O[C@@](C)(CC)[C@@H]1CC[C@@H](CO)C[C@@H]21	11.1 nM	21.5 nM
CCCCCCC(C)(C)c1cc(O)c2c(c1)O[C@@](C)(CCCO)[C@@H]1CC[C@@H](CO)C[C@@H]21	2.2 nM	3.4 nM
CCCCCCC(C)(C)c1cc(O)c2c(c1)O[C@@](C)(CCC)[C@@H]1CC[C@@H](CO)C[C@@H]21	14.4 nM	38.9 nM
CCCCCCC(C)(C)c1cc(O)c2c(c1)OC(C)(C)[C@@H]1CC[C@@H](CO)C[C@@H]21	2.3 nM	2.3 nM
CCCCCCC(C)(C)c1cc(O)c2c(c1)O[C@@](C)(CCCI)[C@@H]1CC[C@@H](CO)C[C@@H]21	2.2 nM	4.3 nM
CCCCCCC(C)(C)c1cc(O)c2c(c1)O[C@@](C)(CCI)[C@@H]1CC[C@@H](CO)C[C@@H]21	40.7 nM	9.7 nM
